Active and inactive are the calls of the source. No cut-off for these calls is given here.
How the values were obtained:
[1] = target: T1, Muscarinic acetylcholine receptor M1 (Rattus norvegicus, UniProt P08482); experiment: Displacement of [3H]-NMS from Sprague-Dawley rat muscarinic M1 receptor in cortex membrane; format: cell membranes
T1 sequence (P08482 whole entry): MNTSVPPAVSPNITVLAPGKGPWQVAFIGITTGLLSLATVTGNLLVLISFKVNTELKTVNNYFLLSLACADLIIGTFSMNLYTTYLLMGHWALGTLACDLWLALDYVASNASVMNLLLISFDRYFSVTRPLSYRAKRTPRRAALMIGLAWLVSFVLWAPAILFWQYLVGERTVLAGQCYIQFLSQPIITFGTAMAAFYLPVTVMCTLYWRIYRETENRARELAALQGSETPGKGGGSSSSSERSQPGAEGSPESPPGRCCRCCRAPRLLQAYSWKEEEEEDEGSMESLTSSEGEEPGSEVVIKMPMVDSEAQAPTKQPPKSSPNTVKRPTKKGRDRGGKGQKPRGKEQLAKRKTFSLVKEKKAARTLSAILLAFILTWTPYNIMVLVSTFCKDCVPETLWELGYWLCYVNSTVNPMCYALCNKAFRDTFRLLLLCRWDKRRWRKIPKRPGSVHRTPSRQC

[2] = target: Muscarinic acetylcholine receptor M3 (Rattus norvegicus, UniProt P08483); experiment: Displacement of [3H]-NMS from Sprague-Dawley rat muscarinic M3 receptor in submandibular gland
Muscarinic acetylcholine receptor M3, sequence (P08483 whole entry): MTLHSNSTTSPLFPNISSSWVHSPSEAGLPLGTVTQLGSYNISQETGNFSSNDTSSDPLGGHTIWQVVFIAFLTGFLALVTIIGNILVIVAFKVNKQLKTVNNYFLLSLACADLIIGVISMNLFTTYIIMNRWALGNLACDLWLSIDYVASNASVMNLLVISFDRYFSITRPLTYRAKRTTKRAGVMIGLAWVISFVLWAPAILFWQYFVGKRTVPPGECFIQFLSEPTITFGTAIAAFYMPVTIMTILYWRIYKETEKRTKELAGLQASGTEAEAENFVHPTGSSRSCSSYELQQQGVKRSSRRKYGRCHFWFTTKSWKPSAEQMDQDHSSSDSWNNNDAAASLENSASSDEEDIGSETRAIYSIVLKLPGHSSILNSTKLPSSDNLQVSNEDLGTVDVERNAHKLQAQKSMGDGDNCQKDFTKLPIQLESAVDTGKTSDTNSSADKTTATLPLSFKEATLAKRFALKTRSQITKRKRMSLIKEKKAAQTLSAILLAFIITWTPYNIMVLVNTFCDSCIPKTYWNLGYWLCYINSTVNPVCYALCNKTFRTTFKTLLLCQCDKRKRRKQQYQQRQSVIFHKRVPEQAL

[3] = target: T2, Muscarinic acetylcholine receptor M2 (Rattus norvegicus, UniProt P10980); experiment: Displacement of [3H]-NMS from Sprague-Dawley rat muscarinic M2 receptor in heart
T2 sequence (P10980 whole entry): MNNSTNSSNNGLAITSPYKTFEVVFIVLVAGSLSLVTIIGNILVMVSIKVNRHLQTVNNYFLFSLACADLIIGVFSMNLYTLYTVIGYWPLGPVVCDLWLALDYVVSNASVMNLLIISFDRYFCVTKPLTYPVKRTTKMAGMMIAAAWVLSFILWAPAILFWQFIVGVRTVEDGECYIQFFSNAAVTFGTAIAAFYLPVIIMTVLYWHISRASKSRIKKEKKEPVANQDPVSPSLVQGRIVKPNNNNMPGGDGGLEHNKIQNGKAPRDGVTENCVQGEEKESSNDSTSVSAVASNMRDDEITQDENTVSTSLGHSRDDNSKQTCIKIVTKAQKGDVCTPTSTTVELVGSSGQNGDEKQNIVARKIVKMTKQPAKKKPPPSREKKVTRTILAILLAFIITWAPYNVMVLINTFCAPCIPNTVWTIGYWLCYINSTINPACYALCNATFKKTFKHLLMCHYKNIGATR

[4] = test system: Rattus norvegicus; experiment: Bronchodilatory effect in Sprague-Dawley rat assessed as inhibition of CCh-induced bronchoconstriction at 0.5 ug/kg, it after 0.5 hrs; format: functional
Summary of the method: (§1)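 Male Sprague-Dawley rats (250–400 g) anaesthetised with pentobarbital sodium (50 mg/kg i.p.), tracheally cannulated, given pancuronium bromide 0.2 mg/kg i.v. Compound given intratracheally at 0.5 μg/kg; CCh 30 μg/kg challenge at 0.25, 0.5, 2 or 24 h post-dose; airway pressure by pressure transducer. Inhibition expressed as mean percentage of control value, n = 3.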

[5] = test system: Rattus norvegicus; experiment: Bronchodilatory effect in Sprague-Dawley rat assessed as inhibition of CCh-induced bronchoconstriction at 0.5 ug/kg, it after 0.25 hrs; format: functional; summary of the method: as §1
[6] = test system: Rattus norvegicus; experiment: Bronchodilatory effect in Sprague-Dawley rat assessed as inhibition of CCh-induced bronchoconstriction at 0.5 ug/kg, it after 2 hrs; format: functional; summary of the method: as §1
[7] = target: Muscarinic acetylcholine receptor M3 (Rattus norvegicus) (UniProt P08483); experiment: Displacement of [3H]-NMS from Sprague-Dawley rat muscarinic M3 receptor in submandibular gland measured after single/double washout
Muscarinic acetylcholine receptor M3 (Rattus norvegicus), sequence (P08483 whole entry, looked up): as the sequence (P08483 whole entry) above

[8] = test system: Rattus norvegicus; experiment: Bronchodilatory effect in it dosed Sprague-Dawley rat assessed as inhibition of CCh-induced bronchoconstriction at 15 mins to 1 hr; format: functional, organism-based
[9] = test system: Rattus norvegicus; experiment: Bronchodilatory effect in Sprague-Dawley rat assessed as inhibition of CCh-induced bronchoconstriction at 0.5 ug/kg, it after 24 hrs; format: functional; summary of the method: as §1
[10] = Drug uptake in it dosed Sprague-Dawley rat submandibular gland after 24 hrs; format: ADME, organism-based; conditions: in vivo
[11] = organism: Rattus norvegicus; experiment: Effect on CCh-induced salivation in Sprague-Dawley rat after 24 hrs; format: ADME, organism-based; conditions: in vivo
Summary of the method: (§2)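 Anaesthetised, cannulated male Sprague-Dawley rats dosed once intratracheally; 24 h later CCh (30 μg/kg) given, with bronchoconstriction (airway pressure via transducer) and salivation (net weight gain of cotton balls in oral cavity) recorded together in the same animal.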

[12] = test system: Rattus norvegicus; experiment: Bronchodilatory effect in it dosed Sprague-Dawley rat assessed as inhibition of CCh-induced bronchoconstriction after 24 hrs; format: functional; conditions: read-out: ID50 (the source's name); summary of the method: as §2
[13] = test system: Lung; experiment: Drug uptake in it dosed Sprague-Dawley rat lung after 24 hrs; format: ADME, organism-based; conditions: in vivo, inhaled_or_intranasal
[14] = organism: Rattus norvegicus; experiment: Ratio of ID50 for effect on CCh-induced salivation in Sprague-Dawley rat to ID50 for inhibition of CCh-induced bronchoconstriction Sprague-Dawley rat

| SMILES | Ki [1] [nM] | Ki [2] [nM] | Ki [3] [nM] | other results |
| --- | --- | --- | --- | --- |
| O=C(Nc1ccsc1-c1ccccc1)O[C@@H]1CN2CCC1CC2 | 4.6 | 4 | 13 | – |
| C[N+]12CCC(OC(=O)Nc3ccsc3-c3ccccc3)(CC1)CC2 | 0.02 | 0.02 | 0.027 | inhibition in vivo at 0.0005 mg/kg [4]: 78%; inhibition in vivo at 0.0005 mg/kg [5]: 42%; inhibition in vivo at 0.0005 mg/kg [6]: 86% |
| C[N+]12CCC(OC(=O)Nc3ncsc3-c3cccc(Cl)c3)(CC1)CC2 [listing 1 of 2 here] | – | – | – | inhibition [7]: inactive; inhibition [8]: Active |
| C[N+]12CCC(CC1)[C@@H](OC(=O)Nc1ncsc1-c1ccccc1)C2 | 0.37 | 0.37 | 1.2 | inhibition in vivo at 0.0005 mg/kg [4]: 62%; inhibition in vivo at 0.0005 mg/kg [5]: 74%; inhibition in vivo at 0.0005 mg/kg [6]: 54%; inhibition in vivo at 0.0005 mg/kg [9]: 14% |
| O=C(Nc1ncsc1-c1ccccc1)O[C@H]1CN2CCC1CC2 | 0.75 | 0.93 | 1.9 | – |
| C[N+]1(C)[C@@H]2C[C@@H](OC(=O)C(O)(c3cccs3)c3cccs3)C[C@H]1[C@@H]1O[C@@H]12.O.[Br-] [TIOTROPIUM BROMIDE] | 0.16 | 0.3 | 0.15 | Drug uptake [10]: Active; inhibition in vivo at 0.0005 mg/kg [4]: 59%; ID50 [11]: 1.9 µg/kg; inhibition [7]: Active; inhibition in vivo at 0.0005 mg/kg [5]: 44%; inhibition in vivo at 0.0005 mg/kg [6]: 83%; inhibition in vivo at 0.0005 mg/kg [9]: 78%; ED50 [12]: 0.12 µg/kg; Drug uptake [13]: Active; Ratio [14]: 16 |
| O=C(Nc1sccc1-c1ccccc1)OC12CCN(CC1)CC2 | 0.33 | 0.12 | 1.4 | – |
| C[N+]12CCC(OC(=O)Nc3ncsc3-c3cccc(C(F)(F)F)c3)(CC1)CC2 | 2.3 | 1.8 | 14 | – |
| C[N+]12CCC(OC(=O)Nc3ncsc3-c3cccc(Cl)c3)(CC1)CC2 [listing 2 of 2 here] | 0.041 | 0.049 | 0.053 | inhibition in vivo at 0.0005 mg/kg [4]: 67%; inhibition in vivo at 0.0005 mg/kg [5]: 67%; inhibition in vivo at 0.0005 mg/kg [6]: 84%; inhibition in vivo at 0.0005 mg/kg [9]: 82% |
| C[N+]12CCC(OC(=O)Nc3ncsc3-c3ccccc3)(CC1)CC2 | 0.055 | 0.064 | 0.12 | inhibition in vivo at 0.0005 mg/kg [9]: 61% |
| C[N+]12CCC(OC(=O)Nc3ncsc3-c3cccc(Cl)c3)(CC1)CC2.[Br-] | – | – | – | Drug uptake [10]: Active; ID50 [11]: 4.2 µg/kg; ED50 [12]: 0.08 µg/kg; Drug uptake [13]: Active; Ratio [14]: 53 |
| C[N+]1(C)CCC(OC(=O)C(O)(c2ccccc2)C2CCCC2)C1.[Br-] (stereo not drawn) [GLYCOPYRRONIUM BROMIDE] | – | – | – | ED50 [12]: 3.4 µg/kg; inhibition [8]: Active |
| O=C(Nc1ccsc1-c1ccccc1)O[C@H]1CN2CCC1CC2 | 0.19 | 0.19 | 0.82 | – |
| O=C(Nc1ncsc1-c1ccccc1)OC12CCN(CC1)CC2 | 0.39 | – | 0.8 | – |
| O=C(Nc1cscc1-c1ccccc1)OC12CCN(CC1)CC2 | 0.51 | 0.21 | 3.6 | – |
| O=C(Nc1ncoc1-c1ccccc1)O[C@H]1CN2CCC1CC2 | 8.7 | 9.7 | 59 | – |
| CC(C)[N+]1(C)C2CCC1CC(OC(=O)C(CO)c1ccccc1)C2 (stereo not drawn) | – | – | – | inhibition in vivo at 0.0005 mg/kg [4]: 85%; inhibition [7]: inactive; inhibition in vivo at 0.0005 mg/kg [5]: 70%; inhibition in vivo at 0.0005 mg/kg [6]: 83%; inhibition in vivo at 0.0005 mg/kg [9]: 15% |
| O=C(O[C@H]1C[N+]2(CCCOc3ccccc3)CCC1CC2)C(O)(c1cccs1)c1cccs1.[Br-] [ACLIDINIUM BROMIDE] | – | – | – | ID50 [11]: 9.4 µg/kg; ED50 [12]: 0.4 µg/kg; Ratio [14]: 24 |
| O=C(Nc1scnc1-c1ccccc1)O[C@H]1CN2CCC1CC2 | 8.7 | 12 | 39 | – |
| O=C(Nc1ccsc1-c1ccccc1)OC12CCN(CC1)CC2 | 0.095 | 0.056 | 0.46 | – |
| C[N+]12CCC(CC1)[C@@H](OC(=O)Nc1ncsc1-c1cccc(Cl)c1)C2 | 0.31 | 0.25 | 1.2 | inhibition in vivo at 0.0005 mg/kg [4]: 64%; inhibition in vivo at 0.0005 mg/kg [5]: 64%; inhibition in vivo at 0.0005 mg/kg [6]: 50% |
| C[N+]12CCC(OC(=O)Nc3ncsc3-c3cc(Cl)cc(Cl)c3)(CC1)CC2 | 0.12 | 0.12 | 0.64 | – |
| C[N+]12CCC(OC(=O)Nc3ncsc3-c3ccc(F)cc3)(CC1)CC2 | 0.073 | 0.1 | 0.21 | – |
| O=C(Nc1ccccc1-c1ccccc1)OC12CCN(CC1)CC2 | 0.32 | 0.14 | 3.8 | – |
